# TNAP inh hiacc = blocks human TNAP under high phosphate acceptor concentration; 200,000 tested, 0.03% active; inhibition, % at 20 µM; purified TNAP, CDP-star luminescence, 1 M DEA;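 active = over 50% inhibition of tissue-nonspecific alkaline phosphatase at 20 µM in the single-dose screen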;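 note: plate controls were DMSO wells for no effect and EDTA-quenched wells as full inhibition for full effect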
# Target sequence (P05186 whole entry, looked up): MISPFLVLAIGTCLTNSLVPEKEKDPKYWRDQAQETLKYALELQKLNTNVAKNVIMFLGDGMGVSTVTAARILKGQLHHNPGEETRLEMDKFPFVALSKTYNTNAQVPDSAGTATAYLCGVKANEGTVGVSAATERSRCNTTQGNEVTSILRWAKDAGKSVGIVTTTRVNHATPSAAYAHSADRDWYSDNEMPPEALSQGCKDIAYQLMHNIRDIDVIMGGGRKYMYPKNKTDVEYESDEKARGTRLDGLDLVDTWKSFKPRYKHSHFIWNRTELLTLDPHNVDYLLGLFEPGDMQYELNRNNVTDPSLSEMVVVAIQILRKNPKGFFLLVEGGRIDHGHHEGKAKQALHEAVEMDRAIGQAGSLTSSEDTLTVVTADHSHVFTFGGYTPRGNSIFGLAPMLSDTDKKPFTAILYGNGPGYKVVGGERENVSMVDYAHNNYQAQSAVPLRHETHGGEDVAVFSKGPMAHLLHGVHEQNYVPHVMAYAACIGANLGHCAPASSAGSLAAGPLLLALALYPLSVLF
# Insulin prom up = MIN6 insulin promoter up-regulation | MIN6 insulin promoter-GFP reporter, high-content imaging; active compounds read high | z-score at 5 µM | 190,000 tested, 0.3% active | AID 1625;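 active = z-score above 3 at 5 µM with at least 500 cells counted in the well; inconclusive = wells under 500 cells, flagged as cytotoxic or low count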
# p47phox inh = blocks human p47phox regulatory protein of NADPH oxidases; inhibition, % at 24.7 µM; p47phox/p22phox peptide binding, fluorescence polarization, 2 h; P14598; 220,000 tested, 0.53% active;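 active = inhibition above about 30%, limit read from the data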;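 note: 0% = p47phox with labelled peptide and 100% = labelled peptide alone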
# TNAP inh no acc = inhibitors of human TNAP without phosphate acceptor. P05186. purified TNAP, CDP-star luminescence, 30 min. inhibition, % at 20 µM. 200,000 tested, 0.26% active;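 active = tissue-nonspecific alkaline phosphatase inhibition above about 50% at 20 µM in the single-dose screen, limit read from the data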;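 note: 0% = DMSO negative control and 100% = EDTA positive control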
# TNAP act hiacc = increases human TNAP activity under high phosphate acceptor concentration; P05186; purified TNAP, CDP-star luminescence, 1 M DEA, 30 min; active compounds read high; 0 = EDTA background, 1 = DMSO-only activity; activation factor at 20 µM; 200,000 tested, under 10 active;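 active = activation factor at least 2 at 20 µM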
#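 Assay system: human TNAP; Input: enzyme diluted 1/800 final; Reagent: CDP-star luminogenic substrate at 100 µM final; Timing: 30 min, room temperature; Signal: luminescence; Evaluation: TNAP activation factor scaled between EDTA and DMSO control wells.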
# Autophagy mod = autophagy modulation, high-content screen; MEF GFP-LC3 puncta imaging; test concentration mostly 10 µM; calls only at 10 µM (by protocol); 190,000 tested, 0.98% active; AID 463193;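 active = percentage of spot-positive cells more than 3 SD above its plate mean, without a fluorescence outlier flag or 80% toxicity; inconclusive = no clear call, values can overlap the other calls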;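 note: spot-positive cell cutoff set from DMSO-treated cells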
# * marks the source's active call; other numbers are inactive results; i = inactive; ? = inconclusive; . = not tested or not shown; + = active, no number. Shown are actives, neighbours in structure and some others; about 1.8% of the full set was active somewhere.
SMILES,TNAP inh hiacc,Insulin prom up,p47phox inh,TNAP inh no acc,TNAP act hiacc,Autophagy mod
Nc1n[nH]c(-c2ccccc2[N+](=O)[O-])n1,2.4,-0.07,-0.1,86.4*,1,i
Cc1cccc(C)c1NC(=S)/N=C/N(C)C,-2.7,0.43,91.0*,2.1,1,i
COCCCNC(=O)c1cn(CC(C)C)c(=O)c2c1c1ccccc1n2C,-5.2,0.02,-11.9,-18.2,1.1,i
c1ccc(-n2cnnc2SCc2nc3ccccc3s2)cc1,-0.5,-0.82,-19.2,-5.5,1,+
COc1cc(N2CCCC2)c(OC)cc1/C=c1/sc2nc3ccccc3n2c1=O,23.2,16.8*,-112.5,18.5,0.8,+
Cc1ccc(-c2cc3ccccc3nc2N2CCOCC2)cc1,-1.7,-0.44,1.7,-5.6,1,+
Cc1cc(C)c(S(=O)(=O)N(C)CC(N)=O)c(C)c1,-0.9,0.46,62.6*,-9.3,1,i
Cc1cc(C)n2nc(C(=O)NC3CCCc4ccccc43)nc2n1 (stereo unspecified),-6.9,-0.26,-4.2,-10.4,1.1,i
NNC(=S)NC1CCCCCCCCCCC1,.,0.15,-4.1,.,.,.
O=C(Nc1ccc(O)c(C(=O)O)c1)Oc1ccccc1,.,-0.02,-9.2,.,.,.
O=C(Nc1nc(-c2ccccn2)cs1)c1ccc(Br)s1,-7.3,-0.47,2.6,-12.7,1.1,+
CCCNS(=O)(=O)c1ccc(-n2cnnn2)c(OC)c1,-1.0,0.44,-5.6,-6.0,1,i
O=c1ccnc(Nc2ccc3c(c2)OCCO3)[nH]1,-2.3,3.66*,-3.7,-9.3,1,i
O=P1(c2ccccc2)C=Cn2c1cc1c2CCCC1 (stereo unspecified),.,.,-7.0,.,.,i
CCCCn1c2nc3ccccc3nc2c2c(=O)n(-c3ccccc3)cnc21,-1.5,-0.74,0.2,-3.8,1,i
O=[N+]([O-])c1cccc(-c2noc(-c3ccco3)n2)c1,.,0.08,-11.1,.,.,.
CCOC(=O)N1CCN(C(=O)c2ccccc2CCc2ccccc2)CC1,0.4,.,86.8*,-6.3,1,i
O=C(Nc1nnc(C(F)(F)F)s1)c1cccnc1,-3.0,0.73,-1.3,1.5,1,i
O=C(O)CNC(=O)c1ccccc1Br,-4.8,-0.12,-9.9,-6.8,1,i
COc1ccc(NC(=S)NC(NC(=O)c2cccc3ccccc23)C(Cl)(Cl)Cl)c([N+](=O)[O-])c1 (stereo unspecified),5.6,0.17,-17.5,2.8,0.9,+
COc1ccc(/C=C2\CCn3c2nc2cc(C(=O)O)ccc2c3=O)cc1OC,.,0.26,7.1,.,.,.
O=C(NNc1cccc(Cl)n1)Nc1ccc(F)cc1,-7.5,1.05,-7.6,-22.2,1.1,i
CC(C)OCCCNC(=S)NNC(=O)c1ccc(Cl)c(Cl)c1,-4.8,0.69,-1.5,-130.9,1,i
O=C(CN1CCN(c2ccc(O)cc2)CC1)Nc1cc([N+](=O)[O-])ccc1Cl,4.5,0.5,24.7,-0.1,1,+
FC(F)(F)c1ccc2c(c1)NCC1CCCN21 (stereo unspecified),-5.6,0.17,51.0*,-13.1,1.1,+
SMILES,TNAP inh hiacc,Insulin prom up,p47phox inh,TNAP inh no acc,TNAP act hiacc,Autophagy mod
Cc1ccc(NC(=S)N(CCCN2CCCC2)Cc2cccn2Cc2ccc(Cl)cc2)cc1Cl,-4.7,-0.26,34.9*,-11.7,1,+
CC(=O)N(Cc1ccccc1)c1nc(-c2ccccc2)cs1,-11.5,-0.26,-18.6,-11.2,1.1,i
COC(=O)c1cn(NC(=O)C2CCCO2)c(=O)c2ccccc12 (stereo unspecified),-3.5,0.46,-7.7,-10.7,1,+
COc1ccc(C(=O)N2CCC(n3nnc4cc(F)ccc43)CC2)cc1OC,-0.7,0.35,-5.3,-5.0,1,+
COC(=O)C/C=C/[C@@H](C)[C@@H](/C=N/OCC[C@@H]1C=C[C@H](OC(C)=O)[C@@H](COC(C)=O)O1)NS(=O)(=O)c1ccc(C)cc1,2.2,1.06,-2.5,5.0,1,+
NC(=S)n1[nH]c(-c2ccc([N+](=O)[O-])cc2)c(N=Nc2ccccc2[N+](=O)[O-])c1=O,17.8,0.73,30.1*,12.1,0.8,i
CN(C)c1ccc(/C=C2\SC(=S)N(Nc3ncc(C(F)(F)F)cc3Cl)C2=O)cc1,16.2,.,22.2,13.9,0.8,+
COc1ccc2nc(SCC(=O)Nc3ccc4sc(C)nc4c3)c(C#N)cc2c1,-5.4,1.95,-3.9,-16.9,1.1,+
O=C(c1ccccc1)c1cn[nH]c1-c1ccccc1O,0.7,0.25,-5.7,77.6*,1,i
Cc1cc(C)c2ccc3c(C)c(C)nc3c2[nH]1,-3.2,-0.77,.,-9.1,1,+
COC(=O)NNC(=O)c1ccc(C(C)(C)C)cc1,-4.6,-0.12,-1.4,-9.0,1,i
CC(/C=N/n1cnnc1)=C\c1ccco1,-5.6,0.05,-5.5,-10.1,1.1,i
O=C(COc1ccc(Br)cc1CNC1CCCC1)Nc1ccccc1,-3.5,0.02,-6.2,-21.5,1,i
C=CCNC(=O)/C(=C\c1ccc(Br)cc1)NC(=O)c1ccccc1OC,-3.1,3.42*,-3.0,-9.1,1,i
CCn1c2ccccc2c2cc(CNCc3ccc(OC)cc3OC)ccc21,-4.3,-0.04,-12.6,-16.5,1,+
CCNC(=O)Nc1ccc(-n2nc(C)c(C(=O)OCC)c2C)nc1,0.3,0.29,2.0,-0.1,1,i
C=CCN1C=C/C(=C\C=C(C#N)C#N)c2ccccc21,49.6,0.11,82.6*,29.1,0.5,i
CCN(CC)C(=O)Cn1cnc2sc(C(=O)N3CCN(Cc4ccc5c(c4)OCO5)CC3)c(C)c2c1=O,-2.0,.,-8.2,1.6,1,i
O=C(CNS(=O)(=O)c1ccccc1)N/N=C/c1ccc(O)cc1,-1.0,1.04,-8.1,-3.8,1,i
COc1ccc(C(C)(C)C)cc1NC(=O)COC(=O)c1ccc([N+](=O)[O-])o1,-1.4,0.4,9.5,6.2,1,i
CC1=C(C(=O)Nc2ccccc2)C(c2cccs2)NC(=O)N1 (stereo unspecified),-8.6,0.52,-1.6,-9.3,1.1,i
COC(=O)Cc1nc(Nc2ccccc2)sc1C,.,-0.15,-8.7,.,.,.
Cc1ccc(/C=N\NC(=O)CCc2n[nH]c(=O)[nH]c2=O)o1,-2.6,-0.3,6.4,-19.1,1,i

# High-throughput results (PubChem BioAssay)
